Test results published in publication PMC4206749 (Toxicological Research, 2014).

Experiments:
[1] = test system: Salmonella typhimurium strain TA1537; test: Bacterial reverse mutation assay; format: cell-based
[2] = test system: L5178Y Tk^+/− mouse lymphoma cells; test: In vitro comet assay; format: cell-based; details: 4 hr
[3] = test system: S. typhimurium strains (TA98, TA100, TA1535, and TA1537) or E. coli strain (WP2 uvrA); test: Bacterial reverse mutation assay, all five tester strains; format: cell-based, Salmonella typhimurium, Escherichia coli
How it was run: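 Pre-incubation Ames test per OECD 471 with S. typhimurium TA98, TA100, TA1535, TA1537 and E. coli WP2 uvrA. Bacteria plus test compound in DMSO (DMSO as negative control), with S9 mix (10% S9 plus cofactors) or 0.1 M phosphate buffer pH 7.4, were incubated 20 min at 37℃ shaking. Plated in histidine/biotin or tryptophan top agar, incubated 48 hr at 37℃, revertants counted. Triplicate plates; dose ratio about 2.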

Oc1ccc(-c2ccc3cc(O)ccc3c2)c(O)c1 [HS-1793, 4-(6-hydroxy-2-naphthyl)-1,3-benzenediol]
Number of reverse mutants/plate (Mean ± SD) ([1]; TA1537, with S9 activation, 156.3 μg/plate): 14 ± 2 reverse mutants/plate | Number of reverse mutants/plate (Mean ± SD) ([1]; TA1537, with S9 activation, 312.5 μg/plate): 15 ± 5 reverse mutants/plate | Number of reverse mutants/plate (Mean ± SD) ([1]; TA1537, with S9 activation, 625 μg/plate): 14 ± 2 reverse mutants/plate | Number of reverse mutants/plate (Mean ± SD) ([1]; TA1537, with S9 activation, 1,250 μg/plate): 14 ± 1 reverse mutants/plate | Number of reverse mutants/plate (Mean ± SD) ([1]; TA1537, with S9 activation, 2,500 μg/plate): 16 ± 3 reverse mutants/plate | Number of reverse mutants/plate (Mean ± SD) ([1]; TA1537, with S9 activation, 5,000 μg/plate): 15 ± 2 reverse mutants/plate | Number of reverse mutants/plate (Mean ± SD) ([1]; TA1537, without S9 activation, 78.1 μg/plate): 14 ± 2 reverse mutants/plate | Number of reverse mutants/plate (Mean ± SD) ([1]; TA1537, without S9 activation, 156.3 μg/plate): 17 ± 6 reverse mutants/plate | Number of reverse mutants/plate (Mean ± SD) ([1]; TA1537, without S9 activation, 312.5 μg/plate): 13 ± 4 reverse mutants/plate | Number of reverse mutants/plate (Mean ± SD) ([1]; TA1537, without S9 activation, 625 μg/plate): 14 ± 3 reverse mutants/plate | Number of reverse mutants/plate (Mean ± SD) ([1]; TA1537, without S9 activation, 1,250 μg/plate): 15 ± 6 reverse mutants/plate | Number of reverse mutants/plate (Mean ± SD) ([1]; TA1537, without S9 activation, 2,500 μg/plate): 18 ± 1 reverse mutants/plate | Number of reverse mutants/plate (Mean ± SD) ([1]; TA1537, without S9 activation, 5,000 μg/plate): 13 ± 2 reverse mutants/plate | % DNA in tail ([2]; S9 Mix (+), 3.9 μg/ml): 0.98 ± 0.13% | Olive moment ([2]; S9 Mix (+), 3.9 μg/ml): 0.41 ± 0.04 μm | Tail length ([2]; S9 Mix (+), 3.9 μg/ml): 0.86 ± 0.04 μm | Tail moment ([2]; S9 Mix (+), 3.9 μg/ml): 0.04 ± 0.01 μm | % DNA in tail ([2]; S9 Mix (+), 7.8 μg/ml): 1.16 ± 0.08% | Olive moment ([2]; S9 Mix (+), 7.8 μg/ml): 0.56 ± 0.06 μm | Tail length ([2]; S9 Mix (+), 7.8 μg/ml): 0.95 ± 0.13 μm | Tail moment ([2]; S9 Mix (+), 7.8 μg/ml): 0.06 ± 0.01 μm | % DNA in tail ([2]; S9 Mix (+), 15.5 μg/ml): 1.42 ± 0.16% | Olive moment ([2]; S9 Mix (+), 15.5 μg/ml): 0.78 ± 0.12 μm | Tail length ([2]; S9 Mix (+), 15.5 μg/ml): 1.04 ± 0.06 μm | Tail moment ([2]; S9 Mix (+), 15.5 μg/ml): 0.13 ± 0.02 μm | % DNA in tail ([2]; S9 Mix (+), 31 μg/ml): 1.58 ± 0.11% | Olive moment ([2]; S9 Mix (+), 31 μg/ml): 0.80 ± 0.17 μm | Tail length ([2]; S9 Mix (+), 31 μg/ml): 1.17 ± 0.07 μm | Tail moment ([2]; S9 Mix (+), 31 μg/ml): 0.09 ± 0.02 μm | % DNA in tail ([2]; S9 Mix (+), 62 μg/ml): 1.65 ± 0.09% | Olive moment ([2]; S9 Mix (+), 62 μg/ml): 0.85 ± 0.15 μm | Tail length ([2]; S9 Mix (+), 62 μg/ml): 1.20 ± 0.03 μm | Tail moment ([2]; S9 Mix (+), 62 μg/ml): 0.15 ± 0.01 μm | % DNA in tail ([2]; S9 Mix (−), 3.9 μg/ml): 0.93 ± 0.21% | Olive moment ([2]; S9 Mix (−), 3.9 μg/ml): 0.42 ± 0.03 μm | Tail length ([2]; S9 Mix (−), 3.9 μg/ml): 1.49 ± 0.36 μm | Tail moment ([2]; S9 Mix (−), 3.9 μg/ml): 0.03 ± 0.01 μm | % DNA in tail ([2]; S9 Mix (−), 7.8 μg/ml): 1.09 ± 0.37% | Olive moment ([2]; S9 Mix (−), 7.8 μg/ml): 0.62 ± 0.05 μm | Tail length ([2]; S9 Mix (−), 7.8 μg/ml): 1.98 ± 0.27 μm | Tail moment ([2]; S9 Mix (−), 7.8 μg/ml): 0.07 ± 0.02 μm | % DNA in tail ([2]; S9 Mix (−), 15.5 μg/ml): 1.61 ± 0.49% | Olive moment ([2]; S9 Mix (−), 15.5 μg/ml): 0.75 ± 0.07 μm | Tail length ([2]; S9 Mix (−), 15.5 μg/ml): 2.11 ± 0.41 μm | Tail moment ([2]; S9 Mix (−), 15.5 μg/ml): 0.13 ± 0.03 μm | % DNA in tail ([2]; S9 Mix (−), 31 μg/ml): 2.13 ± 0.36% | Olive moment ([2]; S9 Mix (−), 31 μg/ml): 0.98 ± 0.09 μm | Tail length ([2]; S9 Mix (−), 31 μg/ml): 2.75 ± 0.37 μm | Tail moment ([2]; S9 Mix (−), 31 μg/ml): 0.16 ± 0.03 μm | % DNA in tail ([2]; S9 Mix (−), 62 μg/ml): 2.52 ± 0.34% | Olive moment ([2]; S9 Mix (−), 62 μg/ml): 1.01 ± 0.07 μm | Tail length ([2]; S9 Mix (−), 62 μg/ml): 2.82 ± 0.46 μm | Tail moment ([2]; S9 Mix (−), 62 μg/ml): 0.21 ± 0.05 μm | % DNA in the tail, tail length, TM, or OM versus vehicle ([2]; presence or absence of metabolic activation): No significant differences | HS-1793 related toxicity (reduced revertant numbers and/or thinning of the background lawn) ([3]; 5,000 μg/plate, absence or presence of S9 metabolic activation): not observed | Revertant frequencies compared to concurrent vehicle control ([3]; any dose (78.1~5,000 μg/plate), any tester strain, with or without the S9 mix): No increases in revertant frequencies
